What was measured:
Bos taurus [1] = species on record: Bos taurus; experiment: Evaluated for its specificity by inhibition of 6-keto-PGF1-alpha and PGH-2 (substrate) biosynthesis, enzyme source is Bovine Aorta; format: functional
Summary of the method: (§1)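 Microsomal enzyme preparations from human platelet, bovine seminal vesicles or bovine aorta, given arachidonic acid or PGH2 as substrate. Products measured: TxB2, PGE2 or 6-keto-PGF1α. IC50 reported.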

Bos taurus [2] = species on record: Bos taurus; experiment: Evaluated for its specificity by inhibition of 6-keto-PGF1-alpha and arachidonic acid (substrate) biosynthesis, enzyme source is Bovine Aorta; format: functional; summary of the method: as §1
Bos taurus [3] = species on record: Bos taurus; experiment: Evaluated for its specificity by inhibition of PGE-2 and arachidonic acid (substrate) biosynthesis, enzyme source is Bovine seminal Vesicles; format: functional; summary of the method: as §1
Cavia porcellus [4] = species on record: Cavia porcellus; experiment: Evaluated for its potency in Guinea pig trachea (GPT) spirals in the presence of increasing concentrations; format: functional; conditions: Cavia porcellus, Trachea
Summary of the method: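 Guinea pig tracheal spirals contracted by U-46,619 in cumulative dose-response curves, repeated with increasing antagonist concentrations; Kb from analysis of the rightward shift.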

Cavia porcellus [5] = experiment: Evaluated for the percent inhibition of arachidonate-induced hypertension resulting in decreases in blood pressure at 60 min after dosing (0.1 mg/kg iv) in anesthetized guinea pig.; format: functional
Summary of the method: (§2)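 Anesthetized guinea pig dosed iv with antagonist at 0.1 mg/kg (some at 1.0 mg/kg). Arachidonic acid 0.5 mg/kg iv given as challenge 3 or 60 min later. Airway resistance, dynamic compliance and blood pressure recorded; percent inhibition of each response.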

Cavia porcellus [6] = experiment: Evaluated for the percent inhibition of arachidonate-induced air-way resistance at 3 min after dosing (0.1 mg/kg iv) in anesthetized guinea pig.; format: functional; summary of the method: as §2
Cavia porcellus [7] = experiment: Evaluated for the percent inhibition of arachidonate-induced air-way resistance at 60 min after dosing (0.1 mg/kg iv) in anesthetized guinea pig.; format: functional; summary of the method: as §2
Cavia porcellus [8] = experiment: Evaluated for the percent inhibition of arachidonate-induced dynamic compliance at 60 min after dosing (0.1 mg/kg iv) in anesthetized guinea pig.; format: functional; summary of the method: as §2
Cavia porcellus [9] = experiment: Evaluated for the percent inhibition of arachidonate-induced hypertension resulting in decreases in blood pressure at 3 min after dosing (0.1 mg/kg iv) in anesthetized guinea pig.; format: functional; summary of the method: as §2
Homo sapiens [10] = species on record: Homo sapiens; experiment: Evaluated for its specificity by inhibition of PGE-2 and PGH-2 (substrate) biosynthesis, enzyme source is human platelets.; format: functional; summary of the method: as §1
Homo sapiens [11] = species on record: Homo sapiens; experiment: Evaluated for its specificity by inhibition of PGE-2 and arachidonic acid (substrate) biosynthesis, enzyme source is human platelets.; format: functional; summary of the method: as §1
Homo sapiens [12] = species on record: Homo sapiens; experiment: Evaluated for its specificity by inhibition of TXB2 and PGH-2 (substrate) biosynthesis, enzyme source is human platelets.; format: functional; summary of the method: as §1
Homo sapiens [13] = species on record: Homo sapiens; experiment: Evaluated for its specificity to inhibit the aggregation of human platelets induced by U-46,619 at concentration of 5 uM; format: functional; conditions: read-out: I50
Summary of the method: (§3)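 Human PRP aggregation induced by U-46,619 (11,9-epoxymethano-PGH2, stable PGH2/TxA2 mimic) at 5 or 10 μM; I50 reported. Values are single determinations unless otherwise noted.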

Homo sapiens [14] = species on record: Homo sapiens; experiment: Evaluated for its specificity to inhibit the aggregation of human platelets induced by ADP at concentration of 20 uM; format: functional; conditions: read-out: I50
Summary of the method: (§4)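 Human platelet aggregation with agonist ADP 20 μM, collagen 10 or 20 μg/mL, or epinephrine 10 μM (primary and secondary phases scored separately); I50 reported.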

Homo sapiens [15] = species on record: Homo sapiens; experiment: Evaluated for its specificity to inhibit the aggregation of human platelets induced by Collagen at concentration of 10 ug/mL; format: functional; conditions: read-out: I50; summary of the method: as §4
Homo sapiens [16] = species on record: Homo sapiens; experiment: Evaluated for its specificity to inhibit the aggregation of human platelets induced by Collagen at concentration of 20 ug/mL; format: functional; conditions: read-out: I50; summary of the method: as §4
Homo sapiens [17] = species on record: Homo sapiens; experiment: Evaluated for its specificity to inhibit the aggregation of human platelets induced by Epinephrine(1 degree phase) at concentration of 10 uM; format: functional; conditions: read-out: I50; summary of the method: as §4
Homo sapiens [18] = species on record: Homo sapiens; experiment: Evaluated for ability to inhibit platelet aggregation of human platelet-rich plasma (PRP) induced by 11.9-epoxymethano-PGH2.; format: functional; conditions: Homo sapiens, Plasma; read-out: I50; summary of the method: as §3
Homo sapiens [19] = species on record: Homo sapiens; experiment: Ability to inhibit platelet aggregation of human platelet-rich plasma (PRP) induced by 800 uM of AA-IPA (arachidonic acid); format: functional; conditions: Homo sapiens, Plasma; read-out: I50
Summary of the method: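 Human platelet-rich plasma; aggregation triggered by arachidonic acid at 800 μM. Test acids were also checked against ADP (20 μM)-induced aggregation. I50 taken as the concentration inhibiting aggregation.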

Homo sapiens [20] = species on record: Homo sapiens; experiment: Evaluated for its specificity by inhibition of TXB2 and arachidonic acid (substrate) biosynthesis, enzyme source is human platelets.; format: functional; conditions: read-out: I50; summary of the method: as §1
Homo sapiens [21] = species on record: Homo sapiens; experiment: Evaluated for its specificity to inhibit the aggregation of human platelets induced by Epinephrine(2 degree phase) at concentration of 10 uM; format: functional; conditions: read-out: I50; summary of the method: as §4
Homo sapiens [22] = species on record: Homo sapiens; experiment: Evaluated for its specificity to inhibit the aggregation of human platelets induced by U-46,619 at concentration of 10 uM; format: functional; conditions: read-out: I50; summary of the method: as §3
Rattus norvegicus = species on record: Rattus norvegicus; experiment: Evaluated for its potency Rat aorta (RA) strips in the presence of increasing concentrations; format: functional
Summary of the method: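 Rat aortic strips contracted by U-46,619 in cumulative dose-response curves, repeated with increasing antagonist concentrations; Kb from analysis of the rightward shift.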

Thromboxane A2 receptor = target: T1, Thromboxane A2 receptor (Homo sapiens, UniProt P21731); experiment: Binding affinity was determined from the inhibition of [3H]-SQ 29,548 binding to Thromboxane A2 receptor in human platelet membranes.; format: cell membranes
T1 sequence (P21731 whole entry): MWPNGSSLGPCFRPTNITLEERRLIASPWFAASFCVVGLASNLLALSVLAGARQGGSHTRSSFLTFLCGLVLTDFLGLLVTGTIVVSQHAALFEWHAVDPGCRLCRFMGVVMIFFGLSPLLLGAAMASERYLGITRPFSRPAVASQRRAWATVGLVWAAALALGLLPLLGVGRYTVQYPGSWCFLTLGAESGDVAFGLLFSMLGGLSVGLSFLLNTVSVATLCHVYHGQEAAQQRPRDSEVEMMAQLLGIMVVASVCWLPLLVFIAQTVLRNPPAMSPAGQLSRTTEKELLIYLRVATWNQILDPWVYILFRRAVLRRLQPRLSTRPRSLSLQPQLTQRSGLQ
Summary of the method: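 Radioligand binding to human platelet membranes with [5,6-3H2]-SQ 29,548 as tracer; Kd derived from inhibition of specific binding.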

Cavia porcellus [23] = experiment: Evaluated for the percent inhibition of arachidonate-induced dynamic compliance at 3 min after dosing (0.1 mg/kg iv) in anesthetized guinea pig.; format: functional; summary of the method: as §2

## CCCCCCCC(=O)NCC(=O)NCC1C2CCC(O2)C1C/C=C/CCCC(=O)O (single isomer, unassigned; (-))
Bos taurus [1]
  IC50: > 1000 µM
Bos taurus [2]
  IC50: > 1000 µM
Bos taurus [3]
  IC50: > 1000 µM
Cavia porcellus [4]
  Kb: 0.003 µM
Cavia porcellus [5]
  Inhibition: 90%
Cavia porcellus [6]
  Inhibition: 96%
Cavia porcellus [7]
  Inhibition: 23%
Cavia porcellus [8]
  Inhibition: 22%
Cavia porcellus [9]
  Inhibition: 195%
Homo sapiens [10]
  IC50: > 1000 µM
Homo sapiens [11]
  IC50: > 1000 µM
Homo sapiens [12]
  IC50: > 1000 µM
Homo sapiens [13]
  IC50: 0.22 µM
Homo sapiens [14]
  IC50: > 1000 µM
Homo sapiens [15]
  IC50: 0.19 µM
Homo sapiens [16]
  IC50: 0.56 µM
Homo sapiens [17]
  IC50: > 1000 µM
Homo sapiens [18]
  IC50: 0.24 µM
Homo sapiens [19]
  IC50: 0.18 µM
Homo sapiens [20]
  IC50: > 1000 µM
Homo sapiens [21]
  IC50: 0.04 µM
Homo sapiens [22]
  IC50: 0.24 µM
Rattus norvegicus
  Kb: 0.0088 µM
Thromboxane A2 receptor
  Kd: 0.0496 µM
Cavia porcellus [23]
  Inhibition: 86%

Source: ChEMBL document CHEMBL1124904, “7-Oxabicyclo[2.2.1]heptyl carboxylic acids as thromboxane A2 antagonists: aza omega-chain analogues” (J Med Chem, 1990)
